Assay results taken from ChEMBL document CHEMBL1158546, “Discovery of novel and potent leukotriene B4 receptor antagonists. Part 1” (J Med Chem, 2010).
In brackets after ≈: the same amount, converted by molar mass. Activity calls are given as the source filed them. No cut-off for these calls is given here.

Key:
[1] = Cmax in rat at 40 mg/kg, po qd treated for 14 days; format: ADME, organism-based; set-up: dose 40 mg/kg, route oral; settings: in vivo
Procedure, shortened: (§1)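 Male Han-Wistar rats (200-230 g) dosed orally once daily for 14 days in 2% Klucel LF/0.1% Tween-80 in water, n = 4 per group. Blood was taken from the retro-orbital sinus under isoflurane/O2 anesthesia, and plasma was separated by cold centrifugation and stored at -70 C until analysis. Exposure values refer to day 14.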

[2] = AUC(0 to 24hrs) in rat at 400 mg/kg, po qd treated for 14 days; format: ADME, organism-based; set-up: time < 24 hr, dose 400 mg/kg, route oral; settings: plasma; procedure, shortened: as §1
Cytochrome P450 1A2 = biological target: T1, Cytochrome P450 1A2 (Homo sapiens, UniProt P05177); assay: Inhibition of CYP1A2 by fluorescence method; format: ADME
T1 sequence (P05177 whole entry): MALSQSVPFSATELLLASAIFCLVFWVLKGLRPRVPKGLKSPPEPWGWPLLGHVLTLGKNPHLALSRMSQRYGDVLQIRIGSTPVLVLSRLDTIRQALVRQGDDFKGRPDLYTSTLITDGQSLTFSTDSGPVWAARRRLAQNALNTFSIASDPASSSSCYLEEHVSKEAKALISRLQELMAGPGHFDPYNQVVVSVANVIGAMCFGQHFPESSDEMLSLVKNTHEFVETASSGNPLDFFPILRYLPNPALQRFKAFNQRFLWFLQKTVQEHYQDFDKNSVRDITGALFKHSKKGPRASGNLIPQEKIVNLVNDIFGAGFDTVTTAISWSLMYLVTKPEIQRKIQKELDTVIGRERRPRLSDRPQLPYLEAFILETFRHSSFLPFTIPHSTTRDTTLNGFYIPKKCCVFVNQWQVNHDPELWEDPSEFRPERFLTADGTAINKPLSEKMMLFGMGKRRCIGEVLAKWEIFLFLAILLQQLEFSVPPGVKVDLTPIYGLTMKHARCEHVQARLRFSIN
Procedure, shortened: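 Cytochrome P450 high-throughput panel (1A2, 2D6, 2C9, 2C19, 3A4) using fluorogenic substrates; IC50 reported.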

[3] = AUC (0 to 24hrs) in rat at 40 mg/kg, po qd treated for 14 days; format: ADME, organism-based; set-up: time < 24 hr, dose 40 mg/kg, route oral; settings: plasma; procedure, shortened: as §1
Cynomolgus monkey = assay: Antiinflammatory activity against ascaris suum antigen-evoked increase in neutrophils at bronchoalveolar lavage in cynomolgus monkey at 10 mg/kg, po after 1 hr treated before LTB4 challenge; format: functional, organism-based; set-up: dose 10 mg/kg; settings: Macaca fascicularis, in the assay text read “before Ascaris suum antigen challenge” for “before LTB4 challenge”
Procedure, shortened: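 Male cynomolgus monkeys (4-10 kg) naturally hypersensitive to Ascaris suum had baseline BAL 24 h before challenge. They were dosed orally with 10 mg/kg in 15% Labrasol in PEG. One hour later, under ketamine/xylazine, they received antigen aerosol for 90 s by endotracheal tube. BAL neutrophil percentage came from 300-cell LeukoStat differentials, with hemocytometer totals. Analysis by two-way ANOVA/Bonferroni; 3-21 animals per group.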

[4] = Cmax in rat at 400 mg/kg, po qd treated for 14 days; format: ADME, organism-based; set-up: dose 400 mg/kg, route oral; settings: in vivo; procedure, shortened: as §1
[5] = biological target: T2, Voltage-gated inwardly rectifying potassium channel KCNH2 (Homo sapiens, UniProt Q12809); assay: Inhibition of human ERG expressed in CHO cells assessed as reduction of current amplitude
T2 sequence (Q12809 whole entry): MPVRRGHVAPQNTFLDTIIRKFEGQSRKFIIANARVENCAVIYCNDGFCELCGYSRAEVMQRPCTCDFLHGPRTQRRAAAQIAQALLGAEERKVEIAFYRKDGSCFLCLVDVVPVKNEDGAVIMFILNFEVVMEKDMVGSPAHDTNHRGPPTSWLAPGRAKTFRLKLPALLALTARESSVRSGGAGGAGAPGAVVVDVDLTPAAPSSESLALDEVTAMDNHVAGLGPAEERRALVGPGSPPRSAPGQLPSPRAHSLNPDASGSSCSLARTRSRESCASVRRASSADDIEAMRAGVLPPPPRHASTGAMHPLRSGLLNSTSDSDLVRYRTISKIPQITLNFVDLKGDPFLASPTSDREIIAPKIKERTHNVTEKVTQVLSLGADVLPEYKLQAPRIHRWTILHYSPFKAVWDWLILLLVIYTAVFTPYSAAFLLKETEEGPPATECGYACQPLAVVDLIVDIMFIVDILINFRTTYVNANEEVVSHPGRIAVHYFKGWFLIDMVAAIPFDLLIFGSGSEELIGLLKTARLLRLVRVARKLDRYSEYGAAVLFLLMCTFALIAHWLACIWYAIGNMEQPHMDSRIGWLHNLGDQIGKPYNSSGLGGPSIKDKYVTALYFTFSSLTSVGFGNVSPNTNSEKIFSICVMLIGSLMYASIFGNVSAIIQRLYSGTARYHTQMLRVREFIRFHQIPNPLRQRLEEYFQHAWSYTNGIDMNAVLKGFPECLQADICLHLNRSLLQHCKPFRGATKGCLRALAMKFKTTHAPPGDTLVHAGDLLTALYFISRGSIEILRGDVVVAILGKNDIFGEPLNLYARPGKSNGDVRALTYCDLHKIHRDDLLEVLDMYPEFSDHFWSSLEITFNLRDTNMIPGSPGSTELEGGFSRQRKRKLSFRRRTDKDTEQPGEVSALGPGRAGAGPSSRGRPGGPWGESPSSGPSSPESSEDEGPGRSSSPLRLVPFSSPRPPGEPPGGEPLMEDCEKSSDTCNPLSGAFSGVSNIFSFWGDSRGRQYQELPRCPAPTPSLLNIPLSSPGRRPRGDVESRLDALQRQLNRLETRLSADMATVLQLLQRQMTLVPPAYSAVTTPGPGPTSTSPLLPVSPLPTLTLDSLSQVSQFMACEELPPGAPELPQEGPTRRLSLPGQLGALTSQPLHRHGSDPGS

Cytochrome P450 2C9 = Cytochrome P450 2C9 (Homo sapiens, UniProt P11712); assay: Inhibition of CYP2C9 by LC/MS method; format: ADME
Sequence of Cytochrome P450 2C9 (P11712 whole entry): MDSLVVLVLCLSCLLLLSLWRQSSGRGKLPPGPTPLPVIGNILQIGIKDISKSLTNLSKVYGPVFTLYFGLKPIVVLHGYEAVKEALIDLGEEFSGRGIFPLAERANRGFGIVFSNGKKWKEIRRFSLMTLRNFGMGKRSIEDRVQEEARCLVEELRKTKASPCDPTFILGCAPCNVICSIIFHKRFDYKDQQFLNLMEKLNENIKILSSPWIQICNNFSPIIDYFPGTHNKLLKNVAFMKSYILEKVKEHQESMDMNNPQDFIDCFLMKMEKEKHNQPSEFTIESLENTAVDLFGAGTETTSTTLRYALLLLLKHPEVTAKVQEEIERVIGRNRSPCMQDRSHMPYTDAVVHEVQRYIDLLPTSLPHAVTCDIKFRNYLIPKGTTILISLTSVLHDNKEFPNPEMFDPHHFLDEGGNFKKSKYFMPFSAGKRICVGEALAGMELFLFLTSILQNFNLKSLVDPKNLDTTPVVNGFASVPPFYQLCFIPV

[6] = Metabolic stability in Beagle dog hepatocytes assessed as compound metabolized after 3 hrs; format: ADME, cell-based, Canis lupus familiaris, Hepatocyte
Procedure, shortened: (§2)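 Cryopreserved hepatocytes at 1.5 million cells/mL (pooled human male/female N = 10, male CD1 mouse, SD rat, beagle dog, cyno monkey) were incubated in Leibovitz medium with 1% FBS and 10 μM substrate. Incubation ran 3 h at 37 C with shaking and was stopped with methanol. Cell-free controls used hepatocyte incubation medium. Parent and metabolites were quantified by UV peak area at 232-242 nm, assuming equal extinction coefficients.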

[7] = Solubility of compound in small intestinal contents in the fed state at pH 5; format: ADME
Procedure, shortened: (§3)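 Solubility measured in simulated intestinal fluid at pH 5.0 (fed) or pH 6.5 (fasted), reported in μg/mL.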

Rattus norvegicus = assay: Metabolic stability of compound in rat plasma assessed as acylglucuronide isomers formed at 400 mg/kg, po; settings: in vivo
[8] = Solubility of compound in small intestinal contents in the fasted state at pH 6.5; format: ADME; procedure, shortened: as §3
[9] = Lipophilicity, log D of compound at pH 7.4; settings: buffer
[10] = biological target: T2, Voltage-gated inwardly rectifying potassium channel KCNH2; assay: Inhibition of human ERG expressed in CHO cells at 3 uM assessed as reduction of current amplitude
Hepatocyte [11] = assay: Metabolic stability in Sprague-Dawley rat hepatocytes assessed as compound metabolized after 3 hrs; format: ADME, cell-based; procedure, shortened: as §2
Hepatocyte [12] = assay: Metabolic stability in human hepatocytes assessed as compound metabolized after 3 hrs; format: ADME, cell-based; procedure, shortened: as §2
[13] = Metabolic stability in CD1 mouse hepatocytes assessed as compound metabolized after 3 hrs; format: ADME, cell-based, Hepatocyte; procedure, shortened: as §2
[14] = Metabolic stability of compound assessed as remaining level in cell free assay; format: ADME; procedure, shortened: as §2
[15] = Metabolic stability in cynomolgus monkey hepatocytes assessed as compound metabolized after 3 hrs; format: ADME, cell-based, Macaca fascicularis, Hepatocyte; procedure, shortened: as §2

| Cmax [1] | AUC at 24 h [2] | IC50 (Cytochrome P450 1A2) | AUC at 24 h [3] | Cmax [4] | IC50 (Cytochrome P450 2C9) | Activity [6] | solubility [7] | Stability (Rattus norvegicus) | solubility [8] | logD [9] | Activity (Hepatocyte [11]) | Activity (Hepatocyte [12]) | Activity [13] | Activity [14] | Activity [15] | Compound | Activity (Cynomolgus monkey) | IC50 [5] | INH [10] |
| --- | --- | --- | --- | --- | --- | --- | --- | --- | --- | --- | --- | --- | --- | --- | --- | --- | --- | --- | --- |
| 11.3 µg/mL | 1870 µg·h/mL | > 7.5 µM | 80.6 µg·h/mL | 124 µg/mL | – | – | – | – | – | – | – | – | – | – | – | O=C(O)CCCOc1cccc(CCCCCCOc2cc(-c3cccc(F)c3)cc(-c3ccc4c(c3)OCO4)c2)c1CCC(=O)O | Active | – | – |
| – | – | > 7.5 µM | – | – | 22.5 µM | 27.8% | 32.9 µg/mL (≈ 52.2 µM) | 6% | 34.6 µg/mL (≈ 54.9 µM) | 2.34 | 20.4% | 17.3% | 16.9% | 100% | 7.7% | O=C(O)CCCOc1cccc(CCCCCCOc2cc(-c3ccsc3)cc(-c3ccc4c(c3)OCO4)c2)c1CCC(=O)O | Active | > 3 µM | Not Active |
